Data from ChEMBL document CHEMBL1157235, “Lupane and oleanane triterpenoids from the cones of Liquidamber styraciflua” (2006).
Calls of active or inactive are those of the source. No cut-off for these calls is given here.

Assays:
[1] = tested on: P388; experiment: Cytotoxicity against mouse P388 cells at 40 uM after 72 hrs by MTT assay; format: functional, cell-based
[2] = tested on: A549; experiment: Cytotoxicity against human A549 cells at 40 uM after 72 hrs by MTT assay; format: functional, cell-based
[3] = tested on: P388; experiment: Cytotoxicity against mouse P388 cells after 72 hrs by MTT assay; format: functional; conditions: P388, 72 h, read-out: ED50 (the source's name)
Outline: (§1)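 Cells were grown in RPMI-1640 with 10% FBS at 37 °C under humidified 5% CO2 and seeded at 1 × 10^4 cells/well with compounds for 72 h. MTT (5 mg/mL stock) was then added for 4 h at 37 °C. Formazan was solubilized with acidic SDS (0.02 N HCl in 20% SDS), and absorbance was read at 570 nm against a 620 nm reference.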

[4] = tested on: A549; experiment: Cytotoxicity against human A549 cells after 72 hrs by MTT assay; format: functional; conditions: A549, 72 h, read-out: ED50 (the source's name); outline: as §1

CC(=O)[C@@H]1CC[C@]2(C(=O)O)CC[C@]3(C)[C@H](CC[C@@H]4[C@@]5(C)CCC(=O)C(C)(C)[C@@H]5[C@H](O)C[C@]43C)[C@@H]12
Activity [1]: inactive | Activity [2]: inactive

CC(=O)OC[C@]12CC[C@@H](O)C(C)(C)C1CC[C@]1(C)[C@@H]2CC=C2[C@@H]3CC(C)(C)CC[C@]3(C(=O)O)CC[C@]21C (stereo not given in full)
EC50 [3]: 28.2 µM | EC50 [4]: 13.3 µM

CC1(C)CC[C@]2(C(=O)O)CC[C@]3(C)C(=CC[C@@H]4[C@@]5(C)CCC(=O)C(C)(C)[C@@H]5[C@H](O)C[C@]43C)[C@@H]2C1
EC50 [3]: 18.5 µM | EC50 [4]: 33.5 µM

C=C(C)[C@@H]1CC[C@]2(C(=O)O)CC[C@]3(C)[C@@H](CC[C@@H]4[C@@]5(C)CCC(=O)C(C)(C)[C@@H]5[C@H](O)C[C@]43C)[C@@H]12
EC50 [3]: 32.7 µM | EC50 [4]: ≥ 40 µM

C=C(C)[C@@H]1CC[C@]2(C(=O)O)CC[C@]3(C)[C@H](CC[C@@H]4[C@]56CC[C@@](O)(OC5)C(C)(C)[C@@H]6CC[C@]43C)[C@@H]12
EC50 [3]: 22.3 µM | EC50 [4]: 29.9 µM

COc1cc([C@@H]2c3cc4c(cc3[C@@H](O[C@@H]3O[C@@H]5CO[C@@H](C)O[C@H]5[C@H](O)[C@H]3O)[C@H]3COC(=O)[C@H]23)OCO4)cc(OC)c1O [ETOPOSIDE]
EC50 [4]: 3.76 µM

CC1(C)CC[C@]2(C(=O)O)CC[C@]3(C)C(=CC[C@@H]4[C@]56CC[C@@](O)(OC5)C(C)(C)[C@@H]6CC[C@]43C)[C@@H]2C1 [LANTANOLIC ACID]
EC50 [3]: 24 µM | EC50 [4]: 26.5 µM

C=C(CO)[C@@H]1CC[C@]2(C(=O)O)CC[C@]3(C)[C@H](CC[C@@H]4[C@@]5(C)CCC(=O)C(C)(C)[C@@H]5[C@H](O)C[C@]43C)[C@@H]12
Activity [1]: inactive | Activity [2]: inactive
